≈ marks a conversion by molar mass, not a printed value.
Columns and labels:
[1] = tested on: Candida albicans; test: Antifungal activity against Candida albicans ATCC 10231 after 1 hr by CLSI M26-A based method at room temperature; type: functional; conditions: ATCC 10231, 1 h
Procedure, shortened: (§1)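 Minimum bactericidal (bacteria) or fungicidal (C. albicans) concentration was determined by a modified CLSI M26-A method. Isotonic saline at pH 4 replaced Mueller–Hinton broth because chlorine reacts with broth components. Exposure was shortened from 16–20 h at 35 °C to 1 h at room temperature.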

[2] = tested on: Staphylococcus aureus; test: Antibacterial activity against Staphylococcus aureus ATCC 29213 after 1 hr by CLSI M26-A based method at room temperature; type: functional; conditions: ATCC 29213, 1 h; procedure, shortened: as §1
[3] = tested on: Escherichia coli; test: Antibacterial activity against Escherichia coli ATCC 25922 after 1 hr by CLSI M26-A based method at room temperature; type: functional; conditions: ATCC 25922, 1 h; procedure, shortened: as §1
[4] = Stability in saline solution assessed as half life at pH 4; type: physicochemical
Procedure, shortened: (§2)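 Aqueous half-life is reported in days. Media were saline at pH 4, phosphate at pH 7, and, for some analogs, 0.6% borate buffer at pH 7. Biological testing was limited to analogs with aqueous stability above 24 h at 40 °C.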

[5] = Stability in phosphate buffer assessed as half life at pH 7; type: physicochemical; procedure, shortened: as §2
[6] = Stability in water assessed as half life at pH 4 at 40 degC; type: physicochemical
[7] = Stability in 0.6% borate buffer assessed as half life at pH 7; type: physicochemical; procedure, shortened: as §2

| Compound | half-life [4] [days] | half-life [5] [days] | half-life [6] [days] | half-life [7] [days] | MFC [1] [µg/mL] | MBC [2] [µg/mL] | MBC [3] [µg/mL] |
| --- | --- | --- | --- | --- | --- | --- | --- |
| CC(C)(CC(=O)OCCS(=O)(=O)O)N(Cl)Cl | – | – | > 95 | – | – | – | – |
| Cn1nc[n+](C)c1CC(C)(C)N(Cl)Cl.[Cl-] | 67 | 5 | – | – | 16 | 4 | 2 |
| Cc1nn(C)c(CC(C)(C)N(Cl)Cl)[n+]1C.[Cl-] | 61 | 4 | – | – | 32 | 8 | 4 |
| Cc1nc(CC(C)(C)N(Cl)Cl)n(CCS(=O)(=O)O)n1 | 46 | 50 | – | – | 64 (≈ 193 µM) | 4 (≈ 12.1 µM) | 4 (≈ 12.1 µM) |
| CC(C)(CNC(=O)CCS(=O)(=O)O)N(Cl)Cl | – | – | 0.5 | – | – | – | – |
| CC(C)(Cc1nc(CS(=O)(=O)O)no1)N(Cl)Cl | 106 | 17 | – | – | 16 (≈ 52.6 µM) | 2 (≈ 6.58 µM) | 4 (≈ 13.2 µM) |
| CC(C)(CC(=O)NCCS(=O)(=O)O)N(Cl)Cl | 33 | – | – | 36 | 64 (≈ 218 µM) | 8 (≈ 27.3 µM) | 2 (≈ 6.82 µM) |
| CC(=O)N1CC[N+](C)(CC(C)(C)N(Cl)Cl)CC1.[Cl-] | 37 | – | – | 6 | > 1020 | 64 | 16 |
| CC(C)(c1cn(CCS(=O)(=O)O)nn1)N(Cl)Cl | 10 | 5 | – | – | 32 (≈ 106 µM) | 8 (≈ 26.4 µM) | 4 (≈ 13.2 µM) |

The next lines start with results.

| half-life [4] [days] | half-life [5] [days] | half-life [6] [days] | half-life [7] [days] | Compound | MFC [1] [µg/mL] | MBC [2] [µg/mL] | MBC [3] [µg/mL] |
| --- | --- | --- | --- | --- | --- | --- | --- |
| > 730 | > 300 | – | – | CC(C)(CS(=O)(=O)[O-])N(Cl)Cl.[Na+] | 32 | 2 | 2 |
| – | – | 0.104 | – | CC(C)(COCCCS(=O)(=O)O)N(Cl)Cl | – | – | – |
| 4 | 6 | – | – | CN(CC[N+](C)(C)C)C(=O)CC(C)(C)N(Cl)Cl.[Cl-] | 32 | 16 | 2 |
| > 122 | 100 | – | – | CC(C)(C[N+]1(C)CCCCC1)N(Cl)Cl.[Cl-] | 64 | 16 | 8 |
| > 325 | > 396 | – | – | CC(C)(C[N+](C)(C)C)N(Cl)Cl.[Cl-] | 128 | 16 | 8 |
| > 180 | 19 | – | – | CC(C)(C[N+](C)(C)CCS(=O)(=O)O)N(Cl)Cl.[Cl-] | 128 | 64 | 16 |
| > 72 | 7 | – | – | CC(C)(CC(=O)OCC[N+]1(C)CCCCC1)N(Cl)Cl.[Cl-] | – | 4 | 2 |
| > 67 | 1 | – | – | C[S+](C)CC(C)(C)N(Cl)Cl.[Cl-] | 128 | 8 | 4 |
| 1 | 1 | – | – | CN(CCS(=O)(=O)O)C(=O)CC(C)(C)N(Cl)Cl | 32 (≈ 104 µM) | 2 (≈ 6.51 µM) | 1 (≈ 3.26 µM) |
| 21 | 23 | – | – | CC(C)(Cc1ncnn1CCS(=O)(=O)O)N(Cl)Cl | 64 (≈ 202 µM) | 4 (≈ 12.6 µM) | 2 (≈ 6.31 µM) |
| > 60 | – | – | 20 | C[n+]1ccc(CCC(C)(C)N(Cl)Cl)cc1.[Cl-] | 1020 | 8 | 2 |
| < 1 | < 1 | – | – | CC(C)(C[N+]1(C)CCOCC1)N(Cl)Cl.[Cl-] | – | – | – |

Reference: ChEMBL document CHEMBL1151862, “Quaternary ammonium N,N-dichloroamines as topical, antimicrobial agents” (Bioorg Med Chem Lett, 2009)
